In ChEMBL document CHEMBL1149250, “Optimization of protein kinase CK2 inhibitors derived from 4,5,6,7-tetrabromobenzimidazole” (J Med Chem, 2004):
Active and inactive are the calls of the source. The calls are words filed in the database; no cut-off is given here.

Columns and labels:
Jurkat [1] = assay: Inhibition of cell viability in Jurkat T cells after 24 hrs by MTT method; assay type: functional, cell-based; conditions: Homo sapiens
Method in brief: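 Human Jurkat T-leukemia cells, grown in RPMI-1640 with 10% FCS, were resuspended at 10⁶ cells/mL in medium with 1% FCS. They were exposed to increasing compound concentrations for 24 h at 37 °C. Controls received DMSO (0.5% v/v), set as 100% viability. Viability was read by MTT. Values are means ± SEM of three separate experiments; DC50 was taken as the concentration halving viability.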

[2] = target: Tyrosine-protein kinase CSK (Homo sapiens) (UniProt P41240); assay: Inhibition of CSK at 10 uM relative to control
Method in brief: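 Kinase selectivity panel: activity of each kinase measured with inhibitor at 10 μM. Residual activity is expressed as a percentage of a control run without inhibitor. Assays were linear with respect to time and enzyme concentration. Lyn, c-Fgr and Syk were purified from rat spleen. Golgi CK came from rat lactating mammary gland.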

[3] = target: Casein kinase I (Homo sapiens) (UniProt Q9HCP0+P78368+P48730+P49674+P48729); assay: Residual activity of CK1 at 10 uM relative to control
[4] = target: Tyrosine-protein kinase Lyn (Homo sapiens) (UniProt P07948); assay: Residual activity of Lyn at 10 uM relative to control
[5] = target: Tyrosine-protein kinase SYK (Rattus norvegicus) (UniProt Q64725); assay: Residual activity of Syk at 10 uM relative to control
[6] = target: Ribosomal protein S6 kinase alpha-5 (Homo sapiens) (UniProt O75582); assay: Residual activity of MSK1 at 10 uM relative to control
[7] = target: MAP kinase-activated protein kinase 5 (Homo sapiens) (UniProt Q8IW41); assay: Residual activity of PRAK at 10 uM relative to control
[8] = target: Ribosomal protein S6 kinase beta-1 (Homo sapiens) (UniProt P23443); assay: Residual activity of S6K1 at 10 uM relative to control
[9] = target: Mitogen-activated protein kinase 12 (Homo sapiens) (UniProt P53778); assay: Residual activity of SAPK3/p38gamma relative to control
[10] = target: T1, Ribosomal protein S6 kinase alpha-1 (Homo sapiens, UniProt Q15418); assay: Residual activity of MAPKAPK1a at 10 uM relative to control
Homo sapiens [11] = species on record: Homo sapiens; assay: Inhibition of phosphorylase kinase at 10 uM relative to control
[12] = target: Mitogen-activated protein kinase 13 (Homo sapiens) (UniProt O15264); assay: Residual activity of SAPK4/p38delta at 10 uM relative to control
[13] = target: cAMP-dependent protein kinase (PKA) (Homo sapiens) (UniProt P22694+P17612+P22612); assay: Inhibition of PKA at 10 uM relative to control; values are per cent of control
[14] = target: Serine/threonine-protein kinase Sgk1 (Homo sapiens) (UniProt O00141); assay: Inhibition of SGK at 10 uM relative to control; values are per cent of control
[15] = target: T2, Dual specificity mitogen-activated protein kinase kinase 1 (Homo sapiens, UniProt Q02750); assay: Inhibition of MKK1 at 10 uM relative to control; values are per cent of control
[16] = target: 3-phosphoinositide-dependent protein kinase 1 (Homo sapiens) (UniProt O15530); assay: Inhibition of PDK1 at 10 uM relative to control; values are per cent of control
[17] = target: AMP-activated protein kinase (AMPK) alpha-1/beta-1/gamma-1 (Homo sapiens) (UniProt P54619+Q9Y478+Q13131); assay: Inhibition of AMPK at 10 uM relative to control; values are per cent of control
Homo sapiens [18] = species on record: Homo sapiens; assay: Inhibition of PP2A at 10 uM relative to control; values are per cent of control
[19] = target: Rho-associated protein kinase 2 (Homo sapiens) (UniProt O75116); assay: Inhibition of ROCK2 at 10 uM relative to control; values are per cent of control
[20] = target: T3, Dual specificity tyrosine-phosphorylation-regulated kinase 1A (Homo sapiens, UniProt Q13627); assay: Inhibition of DYRK1A at 10 uM relative to control; values are per cent of control
[21] = target: Glycogen synthase kinase-3 beta (Homo sapiens) (UniProt P49841); assay: Inhibition of GSKbeta at 10 uM relative to control; values are per cent of control
[22] = target: Serine/threonine-protein kinase Chk1 (Homo sapiens) (UniProt O14757); assay: Inhibition of at CHK1 at 10 uM relative to control; values are per cent of control
[23] = target: MAP kinase-activated protein kinase 2 (Homo sapiens) (UniProt P49137); assay: Inhibition of MAPKAPK2 at 10 uM relative to control; values are per cent of control
[24] = target: Protein kinase C alpha type (Homo sapiens) (UniProt P17252); assay: Inhibition of PKCalpha at 10 uM relative to control; values are per cent of control
[25] = target: RAC-alpha serine/threonine-protein kinase (Homo sapiens) (UniProt P31749); assay: Inhibition of PKBalpha at 10 uM relative to control; values are per cent of control
[26] = target: Mitogen-activated protein kinase 1 (Homo sapiens) (UniProt P28482); assay: Inhibition of MAPK2/ERK2 at 10 uM relative to control; values are per cent of control
[27] = target: Mitogen-activated protein kinase 8 (Homo sapiens) (UniProt P45983); assay: Inhibition of JNK/SAPK1c at 10 uM relative to control; values are per cent of control
[28] = target: Mitogen-activated protein kinase 14 (Homo sapiens) (UniProt Q16539); assay: Inhibition of SAPK2a/p38 at 10 uM relative to control; values are per cent of control
[29] = target: Mitogen-activated protein kinase 11 (Homo sapiens) (UniProt Q15759); assay: Inhibition of SAPK2b/p38--beta-2 at 10 uM relative to control; values are per cent of control
Casein kinase II = Casein kinase II (Homo sapiens, UniProt P19784+P67870+P68400); assay: Inhibition of CK2; assay type: protein-complex assay
Jurkat [30] = assay: Induction of mitochondrial depolarization in Jurkat T cells up to 10 uM; assay type: functional, cell-based; conditions: Homo sapiens
[31] = target: T3, Dual specificity tyrosine-phosphorylation-regulated kinase 1A; assay: Inhibition of DYRK1A
[32] = target: T2, Dual specificity mitogen-activated protein kinase kinase 1; assay: Inhibition of MKK1
[33] = target: T1, Ribosomal protein S6 kinase alpha-1; assay: Inhibition of MAPKAPK1a
[34] = target: Serine/threonine-protein kinase Sgk1 (Homo sapiens, UniProt O00141); assay: Inhibition of SGK
[35] = target: Cyclin-dependent kinase 2/cyclin A (Homo sapiens, UniProt P24941); assay: Inhibition of CDK2/Cyclin A; assay type: protein-complex assay
Jurkat [36] = assay: Induction of caspase activation assessed as PARP cleavage in Jurkat T cells; assay type: functional, cell-based; conditions: Homo sapiens
Method in brief: (§1)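 Jurkat T cells suspended at 10⁶ cells/mL in RPMI-1640 with 1% fetal calf serum, treated 14 h at 37 °C with 5 or 10 μM compound; untreated cells as control, 50 ng/mL anti-Fas as apoptotic control. Cells lysed in hypo-osmotic buffer; caspase activation read by Western blot as degradation of HS1 (full length and major fragment) and PARP.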

Jurkat [37] = assay: Induction of caspase activation assessed as HS1 protein cleavage in Jurkat T cells; assay type: functional, cell-based; conditions: Homo sapiens; method in brief: as §1
[38] = target: Tyrosine-protein kinase Lck (Homo sapiens) (UniProt P06239); assay: Inhibition of Lck at 10 uM relative to control; values are per cent of control
[39] = target: EKC/KEOPS complex subunit BUD32 (Saccharomyces cerevisiae S288c) (UniProt P53323); assay: Inhibition of PiD261 at 10 uM relative to control; values are per cent of control

Casein kinase II, sequence (P67870 whole entry): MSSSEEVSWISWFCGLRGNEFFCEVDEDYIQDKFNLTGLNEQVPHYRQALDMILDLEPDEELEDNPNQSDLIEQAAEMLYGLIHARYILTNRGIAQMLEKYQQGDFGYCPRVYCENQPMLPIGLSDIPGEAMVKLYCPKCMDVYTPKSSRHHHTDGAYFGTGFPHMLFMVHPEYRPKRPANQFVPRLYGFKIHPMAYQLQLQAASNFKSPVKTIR
Casein kinase II, sequence (P68400 whole entry): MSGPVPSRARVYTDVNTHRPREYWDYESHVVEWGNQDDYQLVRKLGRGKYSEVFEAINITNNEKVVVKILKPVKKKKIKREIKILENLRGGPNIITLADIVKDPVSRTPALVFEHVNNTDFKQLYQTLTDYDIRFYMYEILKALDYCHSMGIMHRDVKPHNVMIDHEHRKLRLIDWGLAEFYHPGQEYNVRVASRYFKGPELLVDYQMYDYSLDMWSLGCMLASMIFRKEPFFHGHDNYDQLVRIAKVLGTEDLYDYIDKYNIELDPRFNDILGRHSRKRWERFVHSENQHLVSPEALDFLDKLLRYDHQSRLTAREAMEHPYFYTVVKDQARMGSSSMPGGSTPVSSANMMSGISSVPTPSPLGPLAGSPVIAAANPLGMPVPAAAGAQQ
Casein kinase II, sequence (P19784 whole entry): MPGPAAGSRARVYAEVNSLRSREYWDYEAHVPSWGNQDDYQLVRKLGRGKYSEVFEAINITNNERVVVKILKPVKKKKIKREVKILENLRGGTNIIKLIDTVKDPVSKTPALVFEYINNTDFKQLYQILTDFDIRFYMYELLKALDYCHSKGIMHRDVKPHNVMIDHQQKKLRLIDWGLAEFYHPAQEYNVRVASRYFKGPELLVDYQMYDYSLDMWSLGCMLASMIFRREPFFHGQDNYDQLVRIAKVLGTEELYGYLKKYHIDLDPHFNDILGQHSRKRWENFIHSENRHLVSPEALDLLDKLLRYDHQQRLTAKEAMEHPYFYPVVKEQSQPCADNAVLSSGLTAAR
T1 sequence (Q15418 whole entry): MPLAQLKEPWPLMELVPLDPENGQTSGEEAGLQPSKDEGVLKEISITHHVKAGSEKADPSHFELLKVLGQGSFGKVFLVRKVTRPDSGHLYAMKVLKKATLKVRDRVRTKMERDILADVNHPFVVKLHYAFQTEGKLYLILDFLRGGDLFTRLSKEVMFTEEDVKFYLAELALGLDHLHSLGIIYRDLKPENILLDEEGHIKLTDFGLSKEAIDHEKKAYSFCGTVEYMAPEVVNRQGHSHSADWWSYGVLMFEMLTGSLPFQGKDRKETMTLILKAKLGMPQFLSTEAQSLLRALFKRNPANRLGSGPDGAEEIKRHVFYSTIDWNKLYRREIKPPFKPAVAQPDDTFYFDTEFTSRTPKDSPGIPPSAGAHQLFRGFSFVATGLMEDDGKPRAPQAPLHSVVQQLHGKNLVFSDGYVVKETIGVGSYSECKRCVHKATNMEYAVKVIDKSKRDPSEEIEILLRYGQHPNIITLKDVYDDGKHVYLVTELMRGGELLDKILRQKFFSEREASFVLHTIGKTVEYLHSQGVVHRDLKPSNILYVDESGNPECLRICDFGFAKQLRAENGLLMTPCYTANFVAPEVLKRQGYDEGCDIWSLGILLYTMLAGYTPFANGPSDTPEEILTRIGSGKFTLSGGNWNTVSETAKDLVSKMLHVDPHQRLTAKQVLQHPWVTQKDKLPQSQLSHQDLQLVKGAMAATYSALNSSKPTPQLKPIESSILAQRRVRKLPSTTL
T2 sequence (Q02750 whole entry): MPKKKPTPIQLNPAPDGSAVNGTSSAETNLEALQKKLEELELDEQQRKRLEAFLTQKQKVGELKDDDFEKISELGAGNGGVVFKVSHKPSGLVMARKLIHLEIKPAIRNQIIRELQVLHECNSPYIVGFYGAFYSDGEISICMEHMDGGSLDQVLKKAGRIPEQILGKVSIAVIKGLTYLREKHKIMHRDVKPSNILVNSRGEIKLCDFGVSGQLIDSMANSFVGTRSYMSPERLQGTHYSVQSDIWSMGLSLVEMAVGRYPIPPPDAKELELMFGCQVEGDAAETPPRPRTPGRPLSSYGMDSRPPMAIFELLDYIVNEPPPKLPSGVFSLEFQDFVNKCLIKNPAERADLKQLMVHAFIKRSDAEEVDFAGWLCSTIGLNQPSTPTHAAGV
Mitogen-activated protein kinase 14 (Homo sapiens), sequence (Q16539 whole entry): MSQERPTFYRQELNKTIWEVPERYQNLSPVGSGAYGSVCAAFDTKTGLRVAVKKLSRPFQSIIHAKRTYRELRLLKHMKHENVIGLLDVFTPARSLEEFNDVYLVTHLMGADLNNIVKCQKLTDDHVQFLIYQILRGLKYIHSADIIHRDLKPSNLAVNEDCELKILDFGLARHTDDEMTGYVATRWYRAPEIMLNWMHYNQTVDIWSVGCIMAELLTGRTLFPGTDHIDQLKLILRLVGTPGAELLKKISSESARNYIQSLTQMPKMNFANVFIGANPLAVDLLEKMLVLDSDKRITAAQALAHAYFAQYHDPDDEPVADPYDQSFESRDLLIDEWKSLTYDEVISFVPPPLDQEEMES
Ribosomal protein S6 kinase alpha-5 (Homo sapiens), sequence (O75582 whole entry, looked up): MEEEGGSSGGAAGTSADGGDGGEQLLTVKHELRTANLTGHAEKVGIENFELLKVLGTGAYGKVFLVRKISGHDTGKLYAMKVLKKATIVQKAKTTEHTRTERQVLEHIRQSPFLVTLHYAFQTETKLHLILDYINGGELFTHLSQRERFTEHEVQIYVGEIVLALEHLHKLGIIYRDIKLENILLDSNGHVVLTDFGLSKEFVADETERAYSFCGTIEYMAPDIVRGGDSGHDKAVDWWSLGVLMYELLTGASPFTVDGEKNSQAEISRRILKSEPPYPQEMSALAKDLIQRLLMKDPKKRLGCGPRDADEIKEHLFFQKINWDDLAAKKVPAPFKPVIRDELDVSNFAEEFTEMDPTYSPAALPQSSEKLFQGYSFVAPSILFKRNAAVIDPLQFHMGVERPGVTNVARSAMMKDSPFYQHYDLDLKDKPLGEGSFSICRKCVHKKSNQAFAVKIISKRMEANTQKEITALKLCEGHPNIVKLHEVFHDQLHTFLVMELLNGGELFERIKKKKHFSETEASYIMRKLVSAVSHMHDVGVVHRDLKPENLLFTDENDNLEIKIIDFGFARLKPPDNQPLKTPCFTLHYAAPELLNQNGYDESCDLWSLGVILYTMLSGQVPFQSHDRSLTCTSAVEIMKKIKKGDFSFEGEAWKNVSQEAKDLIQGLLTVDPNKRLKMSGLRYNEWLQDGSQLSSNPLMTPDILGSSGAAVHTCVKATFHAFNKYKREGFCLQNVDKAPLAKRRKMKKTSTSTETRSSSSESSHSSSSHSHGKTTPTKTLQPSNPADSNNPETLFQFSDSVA
Tyrosine-protein kinase Lyn (Homo sapiens), sequence (P07948 2-512 limits assumed): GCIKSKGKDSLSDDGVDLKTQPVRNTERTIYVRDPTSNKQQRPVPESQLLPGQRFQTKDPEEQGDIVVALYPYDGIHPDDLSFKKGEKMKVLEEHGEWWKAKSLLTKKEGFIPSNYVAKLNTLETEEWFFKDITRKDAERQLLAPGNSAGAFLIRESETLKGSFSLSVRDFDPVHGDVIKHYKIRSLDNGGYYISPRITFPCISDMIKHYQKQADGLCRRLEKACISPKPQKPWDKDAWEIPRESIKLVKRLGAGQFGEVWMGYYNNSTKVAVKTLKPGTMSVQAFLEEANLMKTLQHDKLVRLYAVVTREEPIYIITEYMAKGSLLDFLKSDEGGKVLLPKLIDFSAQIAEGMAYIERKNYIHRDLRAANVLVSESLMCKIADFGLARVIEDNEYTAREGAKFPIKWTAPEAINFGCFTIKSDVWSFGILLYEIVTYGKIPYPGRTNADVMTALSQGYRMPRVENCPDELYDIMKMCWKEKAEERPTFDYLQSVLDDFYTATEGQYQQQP
Mitogen-activated protein kinase 11 (Homo sapiens), sequence (Q15759 whole entry): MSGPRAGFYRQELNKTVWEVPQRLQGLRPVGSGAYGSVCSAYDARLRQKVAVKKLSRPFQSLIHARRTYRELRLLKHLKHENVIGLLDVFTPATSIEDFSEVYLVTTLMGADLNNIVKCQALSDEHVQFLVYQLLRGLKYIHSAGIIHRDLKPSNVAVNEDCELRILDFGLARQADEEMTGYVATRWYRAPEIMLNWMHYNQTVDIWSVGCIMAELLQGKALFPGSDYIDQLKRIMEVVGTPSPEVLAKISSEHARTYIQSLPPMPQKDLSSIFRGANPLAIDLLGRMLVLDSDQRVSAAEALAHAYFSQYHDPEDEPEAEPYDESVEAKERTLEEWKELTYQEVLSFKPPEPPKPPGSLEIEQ
Tyrosine-protein kinase SYK (Rattus norvegicus), sequence (Q64725 whole entry, looked up): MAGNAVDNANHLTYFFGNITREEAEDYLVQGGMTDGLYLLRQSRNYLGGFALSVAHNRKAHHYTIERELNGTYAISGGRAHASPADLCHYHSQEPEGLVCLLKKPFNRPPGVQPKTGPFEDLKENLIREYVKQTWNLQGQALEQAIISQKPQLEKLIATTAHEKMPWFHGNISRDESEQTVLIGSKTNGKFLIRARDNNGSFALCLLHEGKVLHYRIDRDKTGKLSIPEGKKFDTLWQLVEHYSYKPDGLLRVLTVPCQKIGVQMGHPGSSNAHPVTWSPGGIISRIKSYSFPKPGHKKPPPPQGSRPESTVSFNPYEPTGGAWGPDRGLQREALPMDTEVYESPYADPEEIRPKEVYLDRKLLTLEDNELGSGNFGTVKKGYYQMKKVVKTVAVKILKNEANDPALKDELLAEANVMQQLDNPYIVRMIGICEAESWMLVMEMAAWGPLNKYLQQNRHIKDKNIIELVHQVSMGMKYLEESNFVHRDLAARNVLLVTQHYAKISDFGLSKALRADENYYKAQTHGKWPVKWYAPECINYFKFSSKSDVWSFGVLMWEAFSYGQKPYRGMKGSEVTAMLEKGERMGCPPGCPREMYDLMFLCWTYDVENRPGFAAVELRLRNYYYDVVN

Brc1c(Br)c(Br)c2[nH]nnc2c1Br [TETRABROMOBENZOTRIAZOLE]
DC50 (Jurkat [1]): 17 µM
inhibition [2]: 101%
residual activity [3]: 91%
residual activity [4]: 99%
residual activity [5]: 102%
residual activity [6]: 111%
residual activity [7]: 87%
residual activity [8]: 89%
residual activity [9]: 89%
residual activity [10]: 90%
residual activity (Homo sapiens [11]): 49%
residual activity [12]: 99%
residual activity [13]: 90%
residual activity [14]: 97%
residual activity [15]: 94%
residual activity [16]: 97%
residual activity [17]: 96%
residual activity (Homo sapiens [18]): 117%
residual activity [19]: 91%
residual activity [20]: 22%
residual activity [21]: 64%
residual activity [22]: 101%
residual activity [23]: 108%
residual activity [24]: 102%
residual activity [25]: 91%
residual activity [26]: 111%
residual activity [27]: 93%
residual activity [28]: 107%
residual activity [29]: 103%

CCOC(=O)CSc1nc2c(Br)c(Br)c(Br)c(Br)c2[nH]1
IC50 (Casein kinase II): 1550 nM

Cn1c(=O)[nH]c2c(Br)c(Br)c(Br)c(Br)c21
IC50 (Casein kinase II): 390 nM
Ki (Casein kinase II): 200 nM

CC(C)Nc1nc2c(Br)c(Br)c(Br)c(Br)c2[nH]1
IC50 (Casein kinase II): 160 nM
Ki (Casein kinase II): 60 nM

O=C(O)CSc1nc2c(Br)c(Br)c(Br)c(Br)c2[nH]1
IC50 (Casein kinase II): 250 nM
Ki (Casein kinase II): 180 nM

CNc1nc2c(Br)c(Br)c(Br)c(Br)c2[nH]1
IC50 (Casein kinase II): 210 nM
Ki (Casein kinase II): 90 nM

O=c1[nH]c2c(Br)c(Br)c(Br)c(Br)c2[nH]1
IC50 (Casein kinase II): 360 nM
Ki (Casein kinase II): 150 nM

CC(C)Oc1nc2c(Br)c(Br)c(Br)c(Br)c2n1C
IC50 (Casein kinase II): 20400 nM

CN(C)CCNc1nc2c(Br)c(Br)c(Br)c(Br)c2[nH]1
IC50 (Casein kinase II): 250 nM
Ki (Casein kinase II): 160 nM

Nc1nc2c(Br)c(Br)c(Br)c(Br)c2[nH]1
IC50 (Casein kinase II): 300 nM
Ki (Casein kinase II): 90 nM

O=[N+]([O-])c1ccc(CSc2nc3c(Br)c(Br)c(Br)c(Br)c3[nH]2)cc1
IC50 (Casein kinase II): 3480 nM

OCC(O)CSc1nc2c(Br)c(Br)c(Br)c(Br)c2[nH]1 (configuration not stated)
IC50 (Casein kinase II): 150 nM
Ki (Casein kinase II): 140 nM

CCOc1nc2c(Br)c(Br)c(Br)c(Br)c2n1C
IC50 (Casein kinase II): > 40000 nM

CN(C)c1nc2c(Br)c(Br)c(Br)c(Br)c2n1C
IC50 (Casein kinase II): 130 nM
Ki (Casein kinase II): 200 nM

Brc1nc2c(Br)c(Br)c(Br)c(Br)c2[nH]1
IC50 (Casein kinase II): 740 nM
Ki (Casein kinase II): 230 nM

Cn1c(Br)nc2c(Br)c(Br)c(Br)c(Br)c21
IC50 (Casein kinase II): 430 nM
Ki (Casein kinase II): 540 nM

OCCNc1nc2c(Br)c(Br)c(Br)c(Br)c2[nH]1
IC50 (Casein kinase II): 270 nM
Ki (Casein kinase II): 130 nM

CC(C)Nc1nc2c(Br)c(Br)c(Br)c(Br)c2n1C
IC50 (Casein kinase II): 180 nM
Ki (Casein kinase II): 190 nM

CC(O)CNc1nc2c(Br)c(Br)c(Br)c(Br)c2[nH]1 (configuration not stated)
IC50 (Casein kinase II): 280 nM
Ki (Casein kinase II): 140 nM

NC(=O)Cn1c(Br)nc2c(Br)c(Br)c(Br)c(Br)c21
IC50 (Casein kinase II): 1570 nM
Ki (Casein kinase II): 1900 nM

CSc1nc2c(Br)c(Br)c(Br)c(Br)c2[nH]1
IC50 (Casein kinase II): 250 nM
Ki (Casein kinase II): 70 nM

C=CCn1c(Br)nc2c(Br)c(Br)c(Br)c(Br)c21
IC50 (Casein kinase II): 880 nM
Ki (Casein kinase II): 630 nM

CSc1nc2c(Br)c(Br)c(Br)c(Br)c2n1C
IC50 (Casein kinase II): 600 nM
Ki (Casein kinase II): 360 nM

CN(C)c1nc2c(Br)c(Br)c(Br)c(Br)c2[nH]1
DC50 (Jurkat [1]): 2.7 µM
Activity (Jurkat [30]): inactive
IC50 [31]: 120 nM
IC50 [32]: 10.5 µM
IC50 [33]: 10.3 µM
IC50 [34]: 3.57 µM
IC50 [35]: 2380 nM
Activity (Jurkat [36]): Active
Activity (Jurkat [37]): Active
residual activity [3]: 87%
residual activity [4]: 91%
residual activity [5]: 103%
residual activity [6]: 73%
residual activity [7]: 77%
residual activity [8]: 65%
residual activity [9]: 88%
residual activity [10]: 52%
residual activity (Homo sapiens [11]): 41%
residual activity [12]: 109%
residual activity [13]: 80%
residual activity [14]: 29%
residual activity [38]: 104%
residual activity [15]: 53%
residual activity [16]: 112%
residual activity [17]: 73%
residual activity (Homo sapiens [18]): 67%
residual activity [19]: 69%
residual activity [39]: 97%
residual activity [20]: 2%
residual activity [21]: 103%
residual activity [22]: 81%
residual activity [23]: 101%
residual activity [24]: 95%
residual activity [25]: 96%
residual activity [26]: 77%
residual activity [27]: 97%
residual activity [28]: 85%
residual activity [29]: 65%
